From ChEMBL document CHEMBL4261600 (Eur J Med Chem, 2018) come the findings set out here.

The structures appear in SMILES notation. Activity calls are given as the source filed them.

For data set [1], the target named is Cyclin-dependent kinase 7 (Homo sapiens) (UniProt P50613). Put plainly: Inhibition of CDK7 in human HL60 cells assessed as decrease in RNA polymerase 2 phosphorylation at Ser 5 residues up to 3 uM after 2 hrs by immunoblotting analysis. Type of data set: cell-based.
Data set [2] can be described thus: Tmax in beagle dog at 10 mg/kg, po by LC-MS/MS analysis. Type of data set: ADME, organism-based, Canis lupus familiaris. As to conditions: in vivo.
Data set [3] can be described thus: Cmax in mouse at 10 mg/kg, po by LC-MS/MS analysis. Conditions: in vivo. The data set is classed as ADME, organism-based. More on the design: dose 10 mg/kg, route oral.
The nature of data set [4]: AUC (0 to t) in beagle dog at 10 mg/kg, po by LC-MS/MS analysis. The data set is classed as ADME, organism-based, Canis lupus familiaris. Conditions: in vivo. In outline: (§1)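 Non-compartmental PK. Male SD rats 190-210 g, mice and beagle dogs acclimatized one week, fasted 12 h with water, split into iv and po groups (mice 48, rats 6, dogs 6). iv 3/3/2 mg/kg (mice/rats/dogs); po 10/20/10 mg/kg; vehicle DMSO in 5% glucose water. Blood at 2 or 5 to 720 min; plasma protein-precipitated with methanol, caffeine internal standard, LC-MS/MS.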

The test system of data set [5] is Canis familiaris. Put plainly: AUC (0 to infinity) in beagle dog at 10 mg/kg, po by LC-MS/MS analysis. The data set is classed as ADME, organism-based, Canis lupus familiaris. As to conditions: in vivo. More on the design: dose 10 mg/kg, time infinity, route oral. The method in brief:
as §1

The test system of data set [6] is Tyrosine-protein kinase ABL1 (Homo sapiens), P00519 [Q252H]. Put plainly: Binding affinity to human phosphorylated ABL1 Q252H mutant expressed in mammalian expression system assessed as remaining unbound target protein level at 1000 nM by Kinomescan method relative to control. In outline: (§2)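 Single-point competition binding screen across a panel of 468 kinases and mutants, with the inhibitor at 1 μM. Binding is read out as percent of a DMSO control, and targets below 1 percent control were classed as strong binders.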

In data set [7] the target is NUAK family SNF1-like kinase 1 (Homo sapiens) (UniProt O60285). Put plainly: Binding affinity to wild-type human partial length ARK5 (E25 to I332 residues) expressed in bacterial expression system assessed as remaining unbound target protein level at 1000 nM by Kinomescan method relative to control. In outline:
(§3)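 Profiled in a KINOMEscan binding panel with the inhibitor at a single concentration of 1 μM. Binding to each kinase was read out as percent of control, relative to a DMSO control. Strong binders were defined as those with a percent control value below 1.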

For data set [8], the target named is Serine/threonine-protein kinase B-raf (Homo sapiens) (UniProt P15056). Put plainly: Binding affinity to wild-type human partial length BRAF (S429 to E741 residues) expressed in mammalian expression system assessed as remaining unbound target protein level at 1000 nM by Kinomescan method relative to control. In outline: as §3
Serine/threonine-protein kinase B-raf (Homo sapiens), sequence (P15056 whole entry, the tested form may be a part): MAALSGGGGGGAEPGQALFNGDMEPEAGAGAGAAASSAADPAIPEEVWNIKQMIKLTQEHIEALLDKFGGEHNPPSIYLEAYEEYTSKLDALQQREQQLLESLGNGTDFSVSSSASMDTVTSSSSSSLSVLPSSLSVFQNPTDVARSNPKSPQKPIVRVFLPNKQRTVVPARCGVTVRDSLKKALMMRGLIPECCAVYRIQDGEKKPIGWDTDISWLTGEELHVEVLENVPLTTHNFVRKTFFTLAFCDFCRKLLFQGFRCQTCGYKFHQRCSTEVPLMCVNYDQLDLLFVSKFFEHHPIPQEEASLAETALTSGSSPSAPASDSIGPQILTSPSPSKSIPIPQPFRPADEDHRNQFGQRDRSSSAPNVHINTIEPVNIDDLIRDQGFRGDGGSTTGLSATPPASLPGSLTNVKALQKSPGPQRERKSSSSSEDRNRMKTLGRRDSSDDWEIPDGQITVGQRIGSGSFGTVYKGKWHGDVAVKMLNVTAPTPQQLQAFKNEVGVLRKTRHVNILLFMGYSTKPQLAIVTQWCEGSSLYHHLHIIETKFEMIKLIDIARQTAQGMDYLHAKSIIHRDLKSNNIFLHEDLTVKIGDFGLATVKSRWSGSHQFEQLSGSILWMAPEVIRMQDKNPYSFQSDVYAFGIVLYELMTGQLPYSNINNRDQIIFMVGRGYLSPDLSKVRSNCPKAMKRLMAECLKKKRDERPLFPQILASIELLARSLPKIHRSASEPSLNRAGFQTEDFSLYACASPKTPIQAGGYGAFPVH
Data set [9] concerns the target Ephrin type-B receptor 3 (Homo sapiens) (UniProt P54753). Put plainly: Binding affinity to wild-type human partial length EPHB3 (Q599 to T928 residues) expressed in bacterial expression system assessed as remaining unbound target protein level at 1000 nM by Kinomescan method relative to control.
The subject of data set [10] is Receptor-type tyrosine-protein kinase FLT3 (Homo sapiens), P36888 [N841I]. Put plainly: Binding affinity to human partial length FLT3 N841I mutant (V592 to Y969 residues) expressed in bacterial expression system assessed as remaining unbound target protein level at 1000 nM by Kinomescan method relative to control. In outline:
(§4)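 KINOMEscan competition-binding profiling across the panel of 468 kinases and mutants, with inhibitor tested at 1 μM. Binding is expressed as percent of control, with DMSO as the reference control.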

In data set [11] the target is Rhodopsin kinase GRK7 (Homo sapiens) (UniProt Q8WTQ7). Put plainly: Binding affinity to wild-type human full length GRK7 (M1 to L553 residues) expressed in mammalian expression system assessed as remaining unbound target protein level at 1000 nM by Kinomescan method relative to control. In outline:
as §2

Data set [12] concerns Mast/stem cell growth factor receptor Kit (Homo sapiens), P10721 [A829P]. Put plainly: Binding affinity to human partial length KIT A829P mutant (I571 to D952 residues) expressed in mammalian expression system assessed as remaining unbound target protein level at 1000 nM by Kinomescan method relative to control. In outline:
as §4

In data set [13] the target is Dual specificity mitogen-activated protein kinase kinase 1 (Homo sapiens) (UniProt Q02750). Put plainly: Binding affinity to wild-type human full length MEK1 (M1 to V393 residues) expressed in mammalian expression system assessed as remaining unbound target protein level at 1000 nM by Kinomescan method relative to control. In outline: as §2
Dual specificity mitogen-activated protein kinase kinase 1 (Homo sapiens), sequence (Q02750 whole entry, the tested form may be a part): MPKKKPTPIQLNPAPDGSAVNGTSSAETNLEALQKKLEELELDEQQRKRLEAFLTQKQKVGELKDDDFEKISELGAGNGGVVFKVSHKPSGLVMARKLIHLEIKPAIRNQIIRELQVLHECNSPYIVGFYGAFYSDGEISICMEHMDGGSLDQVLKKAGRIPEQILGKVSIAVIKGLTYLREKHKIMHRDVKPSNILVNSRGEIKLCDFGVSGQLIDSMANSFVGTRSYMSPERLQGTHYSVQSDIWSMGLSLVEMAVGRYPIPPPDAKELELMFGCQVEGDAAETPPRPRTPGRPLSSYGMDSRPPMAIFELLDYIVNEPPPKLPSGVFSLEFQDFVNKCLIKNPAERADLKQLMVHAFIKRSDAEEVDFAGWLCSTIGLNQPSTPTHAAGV
Data set [14] addresses Maternal embryonic leucine zipper kinase (Homo sapiens) (UniProt Q14680). Put plainly: Binding affinity to wild-type human full length MELK (M1 to V651 residues) expressed in bacterial expression system assessed as remaining unbound target protein level at 1000 nM by Kinomescan method relative to control. The method in brief:
as §2

Data set [15] deals with Serine/threonine-protein kinase 26 (Homo sapiens) (UniProt Q9P289). Put plainly: Binding affinity to wild-type human full length MST4 (M1 to P416 residues) expressed in mammalian expression system assessed as remaining unbound target protein level at 1000 nM by Kinomescan method relative to control. In outline:
as §2

For data set [16], the target named is Serine/threonine-protein kinase Nek4 (Homo sapiens) (UniProt P51957). Put plainly: Binding affinity to wild-type human full length NEK4 (M1 to F841 residues) expressed in mammalian expression system assessed as remaining unbound target protein level at 1000 nM by Kinomescan method relative to control. The method in brief: as §2
Serine/threonine-protein kinase Nek4 (Homo sapiens), sequence (P51957 whole entry, looked up, the tested form may be a part): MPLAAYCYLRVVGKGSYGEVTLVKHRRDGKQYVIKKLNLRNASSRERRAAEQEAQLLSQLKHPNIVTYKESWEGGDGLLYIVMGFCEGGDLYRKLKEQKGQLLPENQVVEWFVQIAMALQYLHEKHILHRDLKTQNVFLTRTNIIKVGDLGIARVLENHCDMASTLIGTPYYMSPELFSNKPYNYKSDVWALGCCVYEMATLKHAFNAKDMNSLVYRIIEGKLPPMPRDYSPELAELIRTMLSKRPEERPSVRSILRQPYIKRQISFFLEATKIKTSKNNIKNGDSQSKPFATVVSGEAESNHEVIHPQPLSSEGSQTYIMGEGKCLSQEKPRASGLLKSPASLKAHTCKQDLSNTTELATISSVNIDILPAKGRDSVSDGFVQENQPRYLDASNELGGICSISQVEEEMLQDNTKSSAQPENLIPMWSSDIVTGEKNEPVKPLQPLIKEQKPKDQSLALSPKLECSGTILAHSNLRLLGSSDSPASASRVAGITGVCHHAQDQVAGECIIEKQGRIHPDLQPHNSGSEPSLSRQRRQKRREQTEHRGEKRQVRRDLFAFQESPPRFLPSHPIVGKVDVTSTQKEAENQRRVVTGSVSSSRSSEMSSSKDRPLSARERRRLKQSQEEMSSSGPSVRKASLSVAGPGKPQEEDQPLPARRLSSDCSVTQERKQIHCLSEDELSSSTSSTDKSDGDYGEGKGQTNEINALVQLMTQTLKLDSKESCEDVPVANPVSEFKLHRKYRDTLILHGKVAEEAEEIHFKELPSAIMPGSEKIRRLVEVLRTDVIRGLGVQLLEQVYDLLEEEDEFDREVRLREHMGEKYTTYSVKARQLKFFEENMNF
Data set [17] concerns the target Mitogen-activated protein kinase 11 (Homo sapiens) (UniProt Q15759). Put plainly: Binding affinity to wild-type human full length p38-beta (M1 to Q364 residues) expressed in bacterial expression system assessed as remaining unbound target protein level at 1000 nM by Kinomescan method relative to control. In outline: as §3
In data set [18] the target is Mitogen-activated protein kinase 13 (Homo sapiens) (UniProt O15264). Put plainly: Binding affinity to wild-type human full length p38-delta (M1 to L365 residues) expressed in bacterial expression system assessed as remaining unbound target protein level at 1000 nM by Kinomescan method relative to control. In outline: as §3
Data set [19] addresses Serine/threonine-protein kinase pim-2 (Homo sapiens) (UniProt Q9P1W9). Put plainly: Binding affinity to wild-type human partial length PIM2 (M1 to E291 residues) expressed in bacterial expression system assessed as remaining unbound target protein level at 1000 nM by Kinomescan method relative to control.
The target of data set [20] is Serine/threonine-protein kinase PLK4 (Homo sapiens) (UniProt O00444). Put plainly: Binding affinity to wild-type human partial length PLK4 (M1 to S273 residues) expressed in mammalian expression system assessed as remaining unbound target protein level at 1000 nM by Kinomescan method relative to control.
Serine/threonine-protein kinase PLK4 (Homo sapiens), sequence (O00444 whole entry, the tested form may be a part): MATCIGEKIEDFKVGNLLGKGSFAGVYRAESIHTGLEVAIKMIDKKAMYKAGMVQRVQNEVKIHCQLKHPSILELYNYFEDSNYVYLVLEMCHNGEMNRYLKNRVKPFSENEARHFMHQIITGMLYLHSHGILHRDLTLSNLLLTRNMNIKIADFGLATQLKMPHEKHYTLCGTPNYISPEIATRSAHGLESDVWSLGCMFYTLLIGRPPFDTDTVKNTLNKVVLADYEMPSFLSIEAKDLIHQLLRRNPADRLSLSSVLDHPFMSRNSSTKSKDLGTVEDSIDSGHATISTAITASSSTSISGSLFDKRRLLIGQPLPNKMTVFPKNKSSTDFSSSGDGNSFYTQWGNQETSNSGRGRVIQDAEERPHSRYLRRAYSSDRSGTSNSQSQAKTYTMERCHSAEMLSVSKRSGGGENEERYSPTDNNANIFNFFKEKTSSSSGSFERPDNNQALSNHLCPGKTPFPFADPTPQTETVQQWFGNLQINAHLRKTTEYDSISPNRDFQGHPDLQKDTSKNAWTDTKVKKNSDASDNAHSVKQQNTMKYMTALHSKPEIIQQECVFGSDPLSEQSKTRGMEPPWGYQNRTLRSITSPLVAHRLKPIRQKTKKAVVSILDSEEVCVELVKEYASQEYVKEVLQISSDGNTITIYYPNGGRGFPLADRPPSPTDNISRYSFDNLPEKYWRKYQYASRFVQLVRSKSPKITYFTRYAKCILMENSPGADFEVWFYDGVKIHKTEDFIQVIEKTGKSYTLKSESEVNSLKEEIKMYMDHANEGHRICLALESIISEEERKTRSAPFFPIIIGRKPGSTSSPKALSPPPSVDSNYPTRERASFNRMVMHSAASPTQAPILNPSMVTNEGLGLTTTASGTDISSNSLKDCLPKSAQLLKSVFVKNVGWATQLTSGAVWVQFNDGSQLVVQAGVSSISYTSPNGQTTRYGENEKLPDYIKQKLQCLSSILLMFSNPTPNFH
Data set [21] deals with Tyrosine-protein kinase receptor TYRO3 (Homo sapiens) (UniProt Q06418). Put plainly: Binding affinity to wild-type human partial length TYRO3 (S497 to T814 residues) expressed in bacterial expression system assessed as remaining unbound target protein level at 1000 nM by Kinomescan method relative to control.
Tyrosine-protein kinase receptor TYRO3 (Homo sapiens), sequence (Q06418 whole entry, the tested form may be a part): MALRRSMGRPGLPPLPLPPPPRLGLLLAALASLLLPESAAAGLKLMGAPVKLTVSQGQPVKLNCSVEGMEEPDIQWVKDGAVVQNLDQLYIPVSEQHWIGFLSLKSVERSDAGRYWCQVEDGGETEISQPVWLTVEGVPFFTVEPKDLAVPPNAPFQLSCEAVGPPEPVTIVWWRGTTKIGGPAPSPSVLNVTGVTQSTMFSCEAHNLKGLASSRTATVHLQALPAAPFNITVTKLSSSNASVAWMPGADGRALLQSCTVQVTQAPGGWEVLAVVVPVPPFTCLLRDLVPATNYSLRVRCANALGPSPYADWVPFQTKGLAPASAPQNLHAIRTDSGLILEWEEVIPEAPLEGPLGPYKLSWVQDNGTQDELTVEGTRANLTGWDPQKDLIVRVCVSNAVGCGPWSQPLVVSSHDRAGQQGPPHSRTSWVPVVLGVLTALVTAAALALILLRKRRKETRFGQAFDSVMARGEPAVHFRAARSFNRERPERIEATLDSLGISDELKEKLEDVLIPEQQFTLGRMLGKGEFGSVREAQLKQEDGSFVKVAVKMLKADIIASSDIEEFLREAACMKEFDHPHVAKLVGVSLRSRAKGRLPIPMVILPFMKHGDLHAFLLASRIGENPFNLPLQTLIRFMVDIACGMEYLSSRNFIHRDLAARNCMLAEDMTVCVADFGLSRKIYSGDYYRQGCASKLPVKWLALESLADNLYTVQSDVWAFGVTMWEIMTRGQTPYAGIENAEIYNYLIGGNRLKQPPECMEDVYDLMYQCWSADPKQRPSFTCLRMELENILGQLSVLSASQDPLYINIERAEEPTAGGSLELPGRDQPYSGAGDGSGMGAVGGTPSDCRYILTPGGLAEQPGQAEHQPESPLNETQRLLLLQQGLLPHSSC
Data set [22] has as its target Tyrosine-protein kinase ZAP-70 (Homo sapiens) (UniProt P43403). Put plainly: Binding affinity to wild-type human partial length ZAP70 (D20 to G299 residues) expressed in mammalian expression system assessed as remaining unbound target protein level at 1000 nM by Kinomescan method relative to control.
The test system of data set [23] is MV4-11. Put plainly: Cell cycle arrest in human MV4-11 cells increase in accumulation at G0/G1 phase at 0.01 to 0.03 uM after 24 hrs by propidium iodide/RNase staining based flow cytometric analysis.

Serine/threonine-protein kinase 26 (Homo sapiens), sequence (Q9P289 2-416 limits assumed): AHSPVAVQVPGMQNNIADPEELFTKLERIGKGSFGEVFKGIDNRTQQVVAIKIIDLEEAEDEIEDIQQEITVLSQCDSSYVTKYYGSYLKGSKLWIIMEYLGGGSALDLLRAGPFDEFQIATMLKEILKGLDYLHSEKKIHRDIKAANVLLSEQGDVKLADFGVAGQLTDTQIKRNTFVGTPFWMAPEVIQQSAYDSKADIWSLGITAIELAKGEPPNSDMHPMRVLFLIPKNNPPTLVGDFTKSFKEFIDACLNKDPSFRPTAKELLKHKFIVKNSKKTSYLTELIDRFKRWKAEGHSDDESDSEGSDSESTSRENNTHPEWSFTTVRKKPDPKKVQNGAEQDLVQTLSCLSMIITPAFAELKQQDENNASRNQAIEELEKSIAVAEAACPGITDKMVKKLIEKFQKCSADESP
NUAK family SNF1-like kinase 1 (Homo sapiens), sequence (O60285 whole entry, the tested form may be a part): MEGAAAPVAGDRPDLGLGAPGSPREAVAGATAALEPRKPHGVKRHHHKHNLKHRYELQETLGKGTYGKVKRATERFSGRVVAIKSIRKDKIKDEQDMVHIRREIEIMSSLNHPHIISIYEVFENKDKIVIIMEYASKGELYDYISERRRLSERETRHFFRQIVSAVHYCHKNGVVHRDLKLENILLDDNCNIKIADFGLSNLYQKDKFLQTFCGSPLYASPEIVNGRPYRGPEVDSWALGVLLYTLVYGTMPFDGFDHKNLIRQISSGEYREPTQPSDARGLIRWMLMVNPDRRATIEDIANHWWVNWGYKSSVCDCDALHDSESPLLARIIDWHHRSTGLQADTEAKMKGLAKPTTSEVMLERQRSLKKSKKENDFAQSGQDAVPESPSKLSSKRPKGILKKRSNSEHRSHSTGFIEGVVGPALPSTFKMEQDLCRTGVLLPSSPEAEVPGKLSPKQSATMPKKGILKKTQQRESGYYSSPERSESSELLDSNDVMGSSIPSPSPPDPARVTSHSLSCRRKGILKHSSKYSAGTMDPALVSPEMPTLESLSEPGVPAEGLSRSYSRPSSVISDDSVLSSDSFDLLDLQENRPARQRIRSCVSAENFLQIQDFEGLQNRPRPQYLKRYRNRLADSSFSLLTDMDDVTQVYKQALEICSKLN

As to `COCCN[C@H]1CC[C@H](Nc2cc(-c3csc(NCC4(C#N)CCOCC4)n3)c(Cl)cn2)CC1`, in data set [1], the inhibition result is “inactive”. For the same compound, the time of peak concentration (Tmax) in data set [2] worked out at 1.33 h. The same compound returned a Cmax in data set [3] of 116 ng/mL. Moreover, in data set [4], the AUC(0-t) came out at 3940 ng·h/mL. Moreover, the AUC in [5] was 16735.55 ng·h/mL. Moreover, the Activity turned out to be 90% in [6]; 100% in data set [7]; 97% in [8]; 100% in [9]; 83% in data set [10]; 100% in [11]. The Activity amounted to 88% in [12]; 100% in data set [13]; 75% in data set [14]; 96% in data set [15]; 98% in data set [16]; 85% in data set [17]. In addition, the Activity in [18] was found to be 100%; in data set [19], 53%; in data set [20] it was 100%; in data set [21], 68%; in [22], 79%. Moreover, in [23], the result was Active.
